In ChEMBL document CHEMBL4177769, “Highly Selective and Potent Ectonucleotide Pyrophosphatase-1 (NPP1) Inhibitors Based on Uridine 5'-Pα,α-Dithiophosphate Analogues” (J Med Chem, 2018):

Legend:
[1] = target: T1, Ectonucleoside triphosphate diphosphohydrolase 3 (Homo sapiens) (UniProt O75355); experiment: Activation of human NTPDase3 using ATP as substrate preincubated for 3 mins followed by substrate addition measured after 10 mins by malachite green reagent-based assay relative to control
T1 sequence (whole entry): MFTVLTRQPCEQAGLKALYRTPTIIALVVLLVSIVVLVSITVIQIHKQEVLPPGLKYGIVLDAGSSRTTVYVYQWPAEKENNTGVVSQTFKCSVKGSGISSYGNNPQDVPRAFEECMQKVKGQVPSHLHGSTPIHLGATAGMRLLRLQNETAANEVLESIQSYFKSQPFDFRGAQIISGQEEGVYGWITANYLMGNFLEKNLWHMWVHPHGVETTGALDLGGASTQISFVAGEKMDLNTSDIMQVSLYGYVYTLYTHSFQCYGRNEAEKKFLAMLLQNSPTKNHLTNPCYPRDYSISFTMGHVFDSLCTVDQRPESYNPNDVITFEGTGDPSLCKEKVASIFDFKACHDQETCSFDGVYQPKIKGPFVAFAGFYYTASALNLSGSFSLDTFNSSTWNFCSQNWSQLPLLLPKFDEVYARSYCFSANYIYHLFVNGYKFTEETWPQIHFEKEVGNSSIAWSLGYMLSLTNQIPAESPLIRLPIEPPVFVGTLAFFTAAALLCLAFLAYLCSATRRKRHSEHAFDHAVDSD
How it was run: (§1)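 Compound at 100 μM, 3 min preincubation, 100 μM ATP, 10 min. Stopped with malachite green; Pi read at 630 nm. Blank with enzyme added after stop subtracted. Activity with ATP alone taken as 100%.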

[2] = target: T2, Ectonucleoside triphosphate diphosphohydrolase 8 (Homo sapiens) (UniProt Q5MY95); experiment: Activation of human NTPDase8 using ATP as substrate preincubated for 3 mins followed by substrate addition measured after 10 mins by malachite green reagent-based assay relative to control; how it was run: as §1
T2 sequence (whole entry): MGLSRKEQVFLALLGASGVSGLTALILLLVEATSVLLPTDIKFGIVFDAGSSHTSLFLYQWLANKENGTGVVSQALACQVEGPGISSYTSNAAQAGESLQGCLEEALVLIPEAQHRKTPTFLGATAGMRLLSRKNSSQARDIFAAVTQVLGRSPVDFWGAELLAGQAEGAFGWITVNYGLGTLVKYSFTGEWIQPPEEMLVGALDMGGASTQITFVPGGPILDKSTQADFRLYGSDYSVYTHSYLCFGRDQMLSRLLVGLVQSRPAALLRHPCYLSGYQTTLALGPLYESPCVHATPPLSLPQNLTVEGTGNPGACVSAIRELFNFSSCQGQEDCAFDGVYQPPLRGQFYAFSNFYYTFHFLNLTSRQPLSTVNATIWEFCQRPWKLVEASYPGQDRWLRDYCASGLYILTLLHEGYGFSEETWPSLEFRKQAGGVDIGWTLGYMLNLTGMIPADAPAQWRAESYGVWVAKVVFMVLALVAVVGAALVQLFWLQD

[3] = target: T3, Ectonucleoside triphosphate diphosphohydrolase 1 (Homo sapiens) (UniProt P49961); experiment: Activation of human NTPDase1 using ATP as substrate preincubated for 3 mins followed by substrate addition measured after 10 mins by malachite green reagent-based assay relative to control; how it was run: as §1
T3 sequence (whole entry): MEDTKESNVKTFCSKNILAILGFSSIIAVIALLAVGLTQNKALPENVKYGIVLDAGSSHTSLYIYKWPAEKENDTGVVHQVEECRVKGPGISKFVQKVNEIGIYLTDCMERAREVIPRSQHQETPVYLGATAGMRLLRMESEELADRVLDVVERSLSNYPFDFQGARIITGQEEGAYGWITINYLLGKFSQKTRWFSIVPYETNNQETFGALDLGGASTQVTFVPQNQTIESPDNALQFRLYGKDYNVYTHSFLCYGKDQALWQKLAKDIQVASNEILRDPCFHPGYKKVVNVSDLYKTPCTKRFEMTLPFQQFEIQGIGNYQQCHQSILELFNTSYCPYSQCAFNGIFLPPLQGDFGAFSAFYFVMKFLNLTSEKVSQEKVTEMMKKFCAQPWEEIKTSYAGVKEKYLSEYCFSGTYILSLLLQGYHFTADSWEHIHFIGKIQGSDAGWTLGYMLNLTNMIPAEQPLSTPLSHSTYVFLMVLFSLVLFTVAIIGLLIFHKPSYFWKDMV

[4] = target: T4, Ectonucleoside triphosphate diphosphohydrolase 2 (Homo sapiens) (UniProt Q9Y5L3); experiment: Activation of human NTPDase2 using ATP as substrate preincubated for 3 mins followed by substrate addition measured after 10 mins by malachite green reagent-based assay relative to control; how it was run: as §1
T4 sequence (whole entry): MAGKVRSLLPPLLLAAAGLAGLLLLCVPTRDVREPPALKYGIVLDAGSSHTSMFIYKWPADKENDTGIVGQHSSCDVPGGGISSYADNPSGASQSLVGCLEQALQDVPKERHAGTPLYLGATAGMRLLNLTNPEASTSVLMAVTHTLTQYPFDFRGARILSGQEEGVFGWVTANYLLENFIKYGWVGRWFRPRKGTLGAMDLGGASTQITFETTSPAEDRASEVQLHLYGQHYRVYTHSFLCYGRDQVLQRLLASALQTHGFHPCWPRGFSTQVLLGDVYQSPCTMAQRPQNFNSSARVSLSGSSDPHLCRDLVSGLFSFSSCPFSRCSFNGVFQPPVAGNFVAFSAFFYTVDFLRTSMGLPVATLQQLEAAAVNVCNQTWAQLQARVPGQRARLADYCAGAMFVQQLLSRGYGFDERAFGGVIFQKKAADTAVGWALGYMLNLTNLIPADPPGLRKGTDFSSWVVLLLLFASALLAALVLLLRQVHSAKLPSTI

Measured: Activity

O=c1ccn([C@@H]2O[C@H](COP(=S)(S)OP(=O)(O)OP(=O)(O)O)[C@@H](O)[C@H]2O)c(=O)[nH]1 (some centres undefined)
7 to 27%: all assays above
